In data set [1] the target is T1, Epidermal growth factor receptor (Homo sapiens, UniProt P00533). Briefly: Inhibition of N-terminal GST tagged recombinant wild type human EGFR expressed in baculovirus infected Sf9 insect cells expression system using 5-FAM-EEPLYINSFPAKKK-CONH peptide as substrate preincubated for 10 mins followed by peptide substrate addition in presence of ATP.
For data set [2], the target named is T2, Epidermal growth factor receptor (Homo sapiens, UniProt P00533, L858R/T790M). The data set is described as follows: Inhibition of EGF stimulated EGFR L858R/T790M double mutant phosphorylation in human NCI-H1975 cells preincubated for 4 to 5 hrs followed by EGF stimulation for 10 mins by AlphaLISA method. In kind it is cell-based.
The nature of data set [3]: Inhibition of N-terminal GST tagged recombinant human EGFR L858R/T790M/C790S (668 to end residues) triple mutant expressed in baculovirus infected Sf9 insect cells using 5-FAM-EEPLYINSFPAKKK-CONH peptide as substrate preincubated for 10 mins followed by peptide substrate addition in presence of ATP.
Data set [4] in a line: Intrinsic clearance in human liver microsomes. The class given is ADME, Microsome. The note with it: for Microsomal intrinsic clearance: microsomes. Background: Liver microsomes are a subcellular fraction often used to study metabolism.
The nature of data set [5]: Inhibition of N-terminal GST tagged recombinant human EGFR ex19del (746 to 750)/ L858R/C790S (668 to end residues) triple mutant expressed in baculovirus infected Sf9 insect cells expression system using 5-FAM-EEPLYINSFPAKKK-CONH peptide as substrate preincubated for 10 mins followed by peptide substrate addition in presence of ATP.
Data set [6] can be described thus: Clearance in Sprague-Dawley rat at 1 mg/kg, iv. The class given is ADME, organism-based. To be noted: in vivo. In short, it runs like this:
(§1)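 Sprague–Dawley rats (n = 3), single IV bolus of 1 mg/kg in 10% DMSO, 10% solutol, 80% of a 20% HP-β-CD solution (in water or in saline, depending on compound). Clearance is plasma clearance after the IV bolus.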

A short description of data set [7]: Half life in Sprague-Dawley rat at 1 mg/kg, iv. To be noted: in vivo. In kind it is ADME, organism-based. In short, it runs like this: as §1
Data set [8] can be described thus: Oral bioavailability in Sprague-Dawley rat at 5 mg/kg. The class given is ADME, organism-based. To be noted: in vivo. In short, it runs like this:
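Sprague–Dawley rats (n = 3) received 1 mg/kg IV and 5 mg/kg PO. IV vehicle was 10% DMSO/10% solutol/80% (20% HP-β-CD). PO vehicle was a suspension in 20% solutol in 0.5% MC in water, or a solution matching the IV vehicle, depending on compound.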

Data set [9] addresses T1, Epidermal growth factor receptor. The data set is described as follows: Inhibition of wild type EGFR in human A-431 cells preincubated for 4 to 5 hrs followed by EGF stimulation for 10 mins by AlphaLISA method. The class given is cell-based. For orientation: Alpha assays give light when donor and acceptor beads are brought close together.
Data set [10] has as its target T2, Epidermal growth factor receptor. Briefly: Inhibition of N-terminal GST tagged recombinant human EGFR L858R/T790M (669 to end residues) double mutant expressed in baculovirus infected Sf9 insect cells expression system using 5-FAM-EEPLYINSFPAKKK-CONH peptide as substrate preincubated for 10 mins followed by peptide substrate addition in presence of ATP.
Data set [11] can be described thus: Intrinsic clearance in human hepatocytes assessed per million cells. In kind it is ADME, cell-based, Hepatocyte. In short, it runs like this: (§2)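 Intrinsic clearance measured in isolated hepatocytes of each species, expressed in μL/min/million cells.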
The nature of data set [12]: Efflux ratio of apparent permeability in MDCK-MDR1 cells. The class given is ADME, cell-based, Canis lupus familiaris. The note with it: dog.
The nature of data set [13]: Intrinsic clearance in cynomolgus monkey liver microsomes in presence of NADPH. In kind it is ADME, Macaca fascicularis, Microsome. In short, it runs like this:
(§3)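 Intrinsic clearance measured in isolated liver microsomes of each species with NADPH, expressed in μL/min/mg.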

The nature of data set [14]: Intrinsic clearance in human liver microsomes in presence of NADPH. In kind it is ADME, Microsome. Summed up: as §3
Data set [15] in a line: Intrinsic clearance in cynomolgus monkey hepatocytes assessed per million cells. The class given is ADME, cell-based, Macaca fascicularis, Hepatocyte. In short, it runs like this: as §2
Data set [16] can be described thus: Apparent permeability across apical to basolateral side in MDCK-MDR1 cells. To be noted: dog. In kind it is ADME, cell-based, Canis lupus familiaris.

SMILES strings stand for the structures. pIC50: −log10 of the molar value.

From ChEMBL document CHEMBL5137066, “Discovery of BLU-945, a Reversible, Potent, and Wild-Type-Sparing Next-Generation EGFR Mutant Inhibitor for Treatment-Resistant Non-Small-Cell Lung Cancer” (J Med Chem, 2022) come the findings set out here.

As usually defined, the pIC50 is the IC50 on a negative log10 scale, so that one unit is a factor of ten. What is called clearance is the volume of plasma or blood freed of the substance per unit of time. In general, half-life refers to the time needed for the level to fall by half in the phase considered. In general, efflux ratio refers to the permeability from basolateral to apical divided by that in the opposite direction, in the common usage.

T1 sequence (P00533 whole entry): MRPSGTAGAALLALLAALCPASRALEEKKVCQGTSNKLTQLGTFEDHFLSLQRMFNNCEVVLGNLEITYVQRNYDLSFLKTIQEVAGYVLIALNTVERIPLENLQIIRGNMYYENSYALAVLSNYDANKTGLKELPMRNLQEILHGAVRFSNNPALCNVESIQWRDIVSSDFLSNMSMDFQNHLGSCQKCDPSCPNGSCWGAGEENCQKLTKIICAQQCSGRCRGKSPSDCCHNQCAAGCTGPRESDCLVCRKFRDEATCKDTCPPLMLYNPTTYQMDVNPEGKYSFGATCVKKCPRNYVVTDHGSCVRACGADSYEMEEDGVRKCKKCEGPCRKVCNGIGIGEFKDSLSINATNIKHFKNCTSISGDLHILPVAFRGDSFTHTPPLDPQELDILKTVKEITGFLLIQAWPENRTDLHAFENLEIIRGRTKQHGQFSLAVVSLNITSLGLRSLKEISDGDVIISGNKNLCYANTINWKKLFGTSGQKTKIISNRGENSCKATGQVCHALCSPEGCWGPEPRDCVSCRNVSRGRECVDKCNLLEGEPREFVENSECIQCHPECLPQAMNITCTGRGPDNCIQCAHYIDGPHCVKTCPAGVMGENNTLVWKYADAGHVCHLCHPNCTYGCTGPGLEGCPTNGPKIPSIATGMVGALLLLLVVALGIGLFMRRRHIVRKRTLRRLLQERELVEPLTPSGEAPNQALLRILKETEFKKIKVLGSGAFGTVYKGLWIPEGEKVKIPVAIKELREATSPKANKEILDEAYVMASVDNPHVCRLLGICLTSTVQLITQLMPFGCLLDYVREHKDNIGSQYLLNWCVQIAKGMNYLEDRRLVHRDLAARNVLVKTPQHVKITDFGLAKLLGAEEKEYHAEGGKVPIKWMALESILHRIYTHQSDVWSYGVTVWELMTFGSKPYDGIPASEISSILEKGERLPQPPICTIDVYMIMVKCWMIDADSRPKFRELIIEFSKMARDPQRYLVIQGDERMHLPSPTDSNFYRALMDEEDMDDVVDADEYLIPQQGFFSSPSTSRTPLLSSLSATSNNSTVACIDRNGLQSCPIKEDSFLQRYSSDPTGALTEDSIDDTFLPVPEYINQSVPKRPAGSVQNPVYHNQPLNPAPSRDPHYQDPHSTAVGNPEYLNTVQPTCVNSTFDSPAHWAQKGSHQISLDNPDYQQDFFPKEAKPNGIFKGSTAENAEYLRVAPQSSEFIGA
T2 sequence (P00533 25-1210 T790M/L858R limits assumed): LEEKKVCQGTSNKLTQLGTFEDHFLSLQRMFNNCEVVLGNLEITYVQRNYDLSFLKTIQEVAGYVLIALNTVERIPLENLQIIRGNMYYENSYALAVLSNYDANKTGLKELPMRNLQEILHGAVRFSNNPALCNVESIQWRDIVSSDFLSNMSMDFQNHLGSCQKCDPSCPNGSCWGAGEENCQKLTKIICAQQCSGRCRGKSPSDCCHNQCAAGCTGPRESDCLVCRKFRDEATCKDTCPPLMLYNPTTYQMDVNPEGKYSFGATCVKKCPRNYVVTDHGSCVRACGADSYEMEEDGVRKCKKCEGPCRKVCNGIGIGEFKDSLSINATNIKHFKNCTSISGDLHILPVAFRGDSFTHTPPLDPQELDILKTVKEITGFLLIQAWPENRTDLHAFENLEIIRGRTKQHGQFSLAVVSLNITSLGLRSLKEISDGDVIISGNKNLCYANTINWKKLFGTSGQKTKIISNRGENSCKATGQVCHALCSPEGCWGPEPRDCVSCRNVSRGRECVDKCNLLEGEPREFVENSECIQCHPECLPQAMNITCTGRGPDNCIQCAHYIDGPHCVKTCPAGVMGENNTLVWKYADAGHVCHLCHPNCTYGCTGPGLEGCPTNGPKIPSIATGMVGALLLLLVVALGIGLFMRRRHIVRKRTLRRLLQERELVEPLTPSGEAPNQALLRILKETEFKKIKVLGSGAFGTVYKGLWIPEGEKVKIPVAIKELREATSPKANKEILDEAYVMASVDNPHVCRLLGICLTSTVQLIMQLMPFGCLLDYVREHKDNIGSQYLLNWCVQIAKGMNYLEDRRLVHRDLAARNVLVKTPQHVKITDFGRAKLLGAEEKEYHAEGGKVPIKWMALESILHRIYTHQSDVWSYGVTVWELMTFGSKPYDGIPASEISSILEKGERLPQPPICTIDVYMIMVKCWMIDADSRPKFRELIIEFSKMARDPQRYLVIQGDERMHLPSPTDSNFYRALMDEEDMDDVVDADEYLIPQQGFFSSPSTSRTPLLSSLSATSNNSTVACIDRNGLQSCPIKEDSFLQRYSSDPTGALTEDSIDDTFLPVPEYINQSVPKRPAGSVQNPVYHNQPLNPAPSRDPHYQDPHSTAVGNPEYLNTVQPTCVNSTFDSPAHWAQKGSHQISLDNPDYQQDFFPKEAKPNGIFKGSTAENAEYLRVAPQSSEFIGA

Regarding `CC(C)c1cnc(N2CC(C#N)C2)c2cnc(Nc3ccnc(N4CC[C@@H](O)[C@@](C)(F)C4)n3)cc12`, the negative logarithm of the IC50 (pIC50) in [1] is 5.47; in data set [2], 7.77; in data set [3] it was 8.28; in data set [5], 8.32. The Microsomal intrinsic clearance in data set [4] was determined as 85 µL/min/mg.

With `CC(C)c1cnc(N2CC(CS(C)(=O)=O)C2)c2cnc(Nc3ccnc(N4CC[C@@H](O)[C@@](C)(F)C4)n3)cc12`, in [6], the clearance was 4.02 L/h/kg. The compound further gave a Microsomal intrinsic clearance in data set [4] of 9.6 µL/min/mg. The compound further gave a half-life in data set [7] of 1.6 h. The F in data set [8] amounted to 2%.

For `CC(C)c1cnc(N2CCC2)c2cnc(Nc3ccnc(N4CC[C@@H](O)[C@@](C)(F)C4)n3)cc12`, the negative logarithm of the IC50 (pIC50) in [9] is 5.06; in [10], 8.68; in data set [2], 7.70; in data set [3], 7.92; in [5], 8.04. Also, in data set [4], the Microsomal intrinsic clearance was 106 µL/min/mg.

`CC(C)c1cnc(N2CC(C(=O)N(C)C)C2)c2cnc(Nc3ccnc(N4CC[C@@H](O)[C@@](C)(F)C4)n3)cc12` yielded a Microsomal intrinsic clearance in [4] of 102 µL/min/mg.

For the compound `CNc1ncc(C(C)C)c2cc(Nc3ccnc(N4CC[C@@H](O)[C@@](C)(F)C4)n3)ncc12`, the Microsomal intrinsic clearance in [4] was 31 µL/min/mg.

In the case of `CC(C)c1cnc(N2CC[C@H]2C)c2cnc(Nc3ccnc(N4CC[C@@H](O)[C@@](C)(F)C4)n3)cc12`, the pIC50 is 5.00 in data set [9]; 5.14 in [1]; 9.52 in [10]; 8.15 in data set [2]; 9.10 in data set [5]. The Microsomal intrinsic clearance in data set [4] is 80 µL/min/mg.

For the compound `CNC(=O)C1CN(c2ncc(C(C)C)c3cc(Nc4ccnc(N5CC[C@@H](O)[C@@](C)(F)C5)n4)ncc23)C1`, the negative logarithm of the IC50 (pIC50) in [10] is 9.00; in data set [2], 7.49; in data set [3], 8.96; in [5] it was 8.47.

On to `CC(C)c1cnc(N2CCCC2)c2cnc(Nc3ccnc(N4CC[C@@H](O)[C@@](C)(F)C4)n3)cc12`, for which the figures for the pIC50 in [2], in data set [3] and in data set [5] were 7.28, 7.67 and 7.64, respectively. Also, in data set [4], the Microsomal intrinsic clearance was 65 µL/min/mg.

As for `COC1CN(c2ncc(C(C)C)c3cc(Nc4ccnc(N5CC[C@@H](O)[C@@](C)(F)C5)n4)ncc23)C1`, the pIC50 in [10] is 8.47; in data set [2] it was 7.62; in [3], 8.14; in data set [5], 8.20. In addition, in data set [4], the Microsomal intrinsic clearance worked out at 91 µL/min/mg.

`CNC(=O)c1cnc(Nc2ccnc(N3CCC(O)CC3)n2)cc1NC(C)C`: the negative logarithm of the IC50 (pIC50) is under 4.60 in [9]; under 5.00 in [1]; 6.54 in [10]; 6.04 in data set [2]; 6.58 in data set [3]. In addition, in data set [4], the Microsomal intrinsic clearance was 4 µL/min/mg.

On to `CC[C@]1(F)CN(c2nccc(Nc3cc4c(C(C)C)ccc(N5C[C@H](CS(C)(=O)=O)[C@H]5C)c4cn3)n2)CC[C@H]1O`, for which the CLH in data set [11] stood at 48 µL/min; in data set [13], 192 µL/min/mg; in data set [14] it was 5.9 µL/min/mg; in data set [15] it was 204 uL/min/10^6 cells. In data set [12], the efflux ratio worked out at 4. In addition, the pIC50 in data set [9] was 6.15; in [1], 6.12; in [10], 9.30; in data set [2] it was 8.74; in data set [3], 9.40. For the same compound, in data set [16], the Papp is recorded as 6 10^-6 cm/s.

In turn, `CC(C)c1cnc(N2C[C@H](O)[C@H]2C)c2cnc(Nc3ccnc(N4CC[C@@H](O)[C@@](C)(F)C4)n3)cc12` had a Microsomal intrinsic clearance in data set [4] of 25 µL/min/mg.

Turning to `CC(C)c1ncc(N2CC[C@H]2C)c2cnc(Nc3ccnc(N4CC[C@@H](O)[C@@](C)(F)C4)n3)cc12`, the pIC50 in data set [1] was 5.47; in [10], 8.66; in [2], 7.64; in data set [3], 8.05; in data set [5], 8.22. The compound also returned a Microsomal intrinsic clearance in data set [4] of 159 µL/min/mg.

For the compound `CC(C)c1cnc(N2C[C@H](CS(C)(=O)=O)[C@H]2C)c2cnc(Nc3ccnc(N4CC[C@@H](O)[C@@](C)(F)C4)n3)cc12`, the efflux ratio in [12] was 16. Moreover, the pIC50 in [9] is 6.11; in data set [1], 6.57; in [10] it was 9.70; in [2], 8.77. The Papp in [16] was 5 10^-6 cm/s.

`CC(C)c1nnc(N2CC[C@H]2C)c2cnc(Nc3ccnc(N4CC[C@@H](O)[C@@](C)(F)C4)n3)cc12`: the pIC50 is 5.09 in data set [1]; 7.80 in [10]; 7.60 in [2]; 7.90 in data set [3]; 8.02 in data set [5]. For the same compound, in [4], the Microsomal intrinsic clearance was 96 µL/min/mg.

Turning to `CC(C)c1cnc(N2CC[C@@H]2C)c2cnc(Nc3ccnc(N4CC[C@@H](O)[C@@](C)(F)C4)n3)cc12`, the pIC50 in [10] is 6.97; in data set [2], 6.68; in data set [3], 6.95; in data set [5], 6.96.

As for `CC(C)c1ncc(N2C[C@H](O)[C@H]2C)c2cnc(Nc3ccnc(N4CC[C@@H](O)[C@@](C)(F)C4)n3)cc12`, the negative logarithm of the IC50 (pIC50) in [1] was 5.38; in data set [10], 8.74; in [2] it was 7.89; in data set [3] it was 8.00; in [5], 8.09. The compound also showed a Microsomal intrinsic clearance in data set [4] of 45 µL/min/mg.

As to `COCC1CN(c2ncc(C(C)C)c3cc(Nc4ccnc(N5CC[C@@H](O)[C@@](C)(F)C5)n4)ncc23)C1`, the pIC50 was 7.96 in data set [10], 7.40 in data set [2], 7.60 in [3] and 7.62 in [5].

`CC(C)c1ccc(N2C[C@H](O)[C@H]2C)c2cnc(Nc3ccnc(N4CC[C@@H](O)[C@@](C)(F)C4)n3)cc12`: the pIC50 in data set [1] is 5.65; in data set [10], 9.30; in data set [2] it was 7.72; in data set [3] it was 8.12; in data set [5] it was 8.26. This compound also displayed a Microsomal intrinsic clearance in [4] of 17 µL/min/mg.

Take `CNC(=O)c1cnc(Nc2ccnc(N3CC[C@@H](O)[C@@H](F)C3)n2)cc1NC(C)C`: the pIC50 was under 4.60 in data set [9]; under 5.00 in data set [1]; 7.00 in data set [10]; 6.38 in data set [2]; 6.98 in data set [3]. This compound came in with a Microsomal intrinsic clearance in data set [4] of 9.1 µL/min/mg.

Take `CC(C)c1ccc(N2CC(CS(C)(=O)=O)C2)c2cnc(Nc3ccnc(N4CC[C@@H](O)[C@@](C)(F)C4)n3)cc12`: the clearance in data set [6] amounted to 1.2 L/h/kg. The compound further had a half-life in [7] of 3 h. In data set [8], this compound yielded an F of 85%. Besides, in data set [16], the Papp is recorded as 17 10^-6 cm/s.

As for `CNc1ncc(C(C)C)c2cc(Nc3ccnc(N4CC[C@@H](O)[C@@H](F)C4)n3)ncc12`, the pIC50 in data set [9] was under 4.60; in data set [1], under 5.00; in data set [10], 7.30; in data set [2], 7.17; in [3] it was 7.34. For the same compound, in data set [4] (liver microsomes, read-out: CLH), the microsomal CLint was 19.1 µL/min/mg.

`CC(C)c1cnc(N2CC(O)C2)c2cnc(Nc3ccnc(N4CC[C@@H](O)[C@@](C)(F)C4)n3)cc12`: the pIC50 in data set [1] was 5.26; in [10], 8.44; in data set [2], 7.39; in data set [3], 7.96; in data set [5], 8.09. In [4], this compound showed a Microsomal intrinsic clearance of 43 µL/min/mg.
